From ChEMBL document CHEMBL1128280, “Synthesis, topoisomerase I inhibitory activity, and in vivo evaluation of 11-azacamptothecin analogs” (J Med Chem, 1995)
Values after ≈ are worked out from the molar mass of the structure shown.

Assays:
[1] = Aqueous solubility in pH 5 acetate buffer.; format: physicochemical
Outline: (§1)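 Excess solid equilibrated in 0.25 mL 0.1 M sodium acetate, pH 5.0, 25 °C, 24 h; filtered (0.22 μm); lactone and carboxylate forms separated by reverse-phase C-18 HPLC, mobile phase 40% organic/60% aqueous with 0.005 M tetrabutylammonium phosphate; quantified against calibration curves of standard peak areas.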

Mus musculus [2] = assay: Delay in tumor growth in mice to 500% volume of day 1 relative to control at dose 90 mg/kg.; format: functional
Outline: (§2)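 Female nu/nu mice bearing subcutaneous flank HT-29 xenografts; single-bolus subcutaneous maximum tolerated dose first set in tumor-free mice by body weight loss, then split into three portions given over one day (N = 6); caliper volume = length × width²/2; T−C = difference in days for mean tumor volume to reach 500% of initial, treated vs controls.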

[3] = (§3) Concentration required to inhibit 50% growth of human colon carcinoma cell line (HT-29); format: functional, cell-based
Outline: (§4)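 MTT microculture tetrazolium assay; cells grown in α-MEM with 15% heat-inactivated FBS, glutamine, pyruvate, insulin, nonessential amino acids, gentamycin, 37 °C, 5% CO2; adhered overnight, exposed to compound 48 h then fresh medium 48 h; 0.17 nM to 10 μM, quadruplicate; 4 h MTT, DMSO extraction; four-parameter logistic fit, usually single curve.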

[4] = Aqueous solubility determined in pH 5 acetate buffer; format: physicochemical; outline: as §1
SK-OV-3 = assay: Concentration required to inhibit 50% growth of human ovarian cancer cell line(SK-OV-3) was measured; format: functional, cell-based; outline: as §4
Mus musculus [5] = assay: Delay in tumor growth in mice to 500% volume of day 1 relative to control at dose 100 mg/kg.; format: functional; outline: as §2
HT-29 = assay: as §3; format: functional, cell-based; outline: as §4
Mus musculus [6] = assay: Delay in tumor growth in mice to 500% volume of day 1 relative to control at dose 25 mg/kg.; format: functional; outline: as §2
SK-VLB = assay: Concentration required to inhibit 50% growth of vinblastine resistant ovarian cancer cell line(SKVLB); format: functional, cell-based; settings: Homo sapiens; outline: as §4
Mus musculus [7] = assay: Delay in tumor growth in mice to 500% volume of day 1 relative to control at dose 146 mg/kg; format: functional; outline: as §2
Mus musculus [8] = assay: Delay in tumor growth in mice to 500% volume of day 1 relative to control at dose 120 mg/kg.; format: functional; outline: as §2
Mus musculus [9] = assay: Delay in tumor growth in mice to 500% volume of day 1 relative to control at dose 200 mg/kg.; format: functional; outline: as §2
Mus musculus [10] = assay: Delay in tumor growth in mice to 500% volume of day 1 relative to control at dose 54 mg/kg.; format: functional
Outline: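 Female nu/nu mice (18-24 g) with subcutaneous HT-29 flank xenografts, N = 6. Maximum tolerated single subcutaneous bolus first set by body weight loss in tumor-free nude mice. That dose was split into three portions given over one day. Tumor volume by calipers as length × width²/2. T−C is the delay, in days, for mean tumor volume to reach 500% of initial versus untreated controls.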

In the case of CCc1c2c(nc3cnccc13)-c1cc3c(c(=O)n1C2)COC(=O)[C@]3(O)CC, the solubility [1] is reported as 10 µg/mL (≈ 0.0265 mM).
In the case of CCc1c2c(nc3cnc(C(=N)N)cc13)-c1cc3c(c(=O)n1C2)COC(=O)[C@]3(O)CC, the T-C (Mus musculus [2]) is reported as 6 days, the IC50 [3] is reported as 311 nM and the solubility [4] is reported as greater than 3000 µg/mL. It also gave an IC50 (SK-OV-3) of 71 nM.
Work on CCc1c2c(nc3c[n+](C)ccc13)-c1cc3c(c(=O)n1C2)COC(=O)[C@]3(O)CC.[I-] yielded a T-C (Mus musculus [5]) of 3.5 days and a solubility [1] greater than 2500 µg/mL.
For CC[C@@]1(O)C(=O)OCc2c1cc1n(c2=O)Cc2c-1nc1cnc(C#CCN)cc1c2C, the IC50 [3] was 355 nM and the IC50 (SK-OV-3) was 245 nM.
Work on CC[C@@]1(O)C(=O)OCc2c1cc1n(c2=O)Cc2cc3cc[n+]([O-])cc3nc2-1 yielded a solubility [1] of 300 µg/mL (≈ 0.821 mM).
Work on CCOC(=O)c1cc2c(CC)c3c(nc2cn1)-c1cc2c(c(=O)n1C3)COC(=O)[C@]2(O)CC yielded an IC50 (HT-29) of 26 nM.
For CCc1c2c(nc3cnc(C(=N)NO)cc13)-c1cc3c(c(=O)n1C2)COC(=O)[C@]3(O)CC, the IC50 [3] was 7 nM, the T-C (Mus musculus [6]) was 15 days and the solubility [4] was greater than 3000 µg/mL. It also gave an IC50 (SK-OV-3) of 0.8 nM.
CCc1c2c(nc3cnc(C#N)cc13)-c1cc3c(c(=O)n1C2)COC(=O)[C@]3(O)CC showed an IC50 (HT-29) of 17 nM.
CCc1c2c(nc3cnc(CN)cc13)-c1cc3c(c(=O)n1C2)COC(=O)[C@]3(O)CC showed an IC50 (SK-OV-3) of 32 nM and an IC50 (SK-VLB) of 444 nM.
With CC[C@@]1(O)C(=O)OCc2c1cc1n(c2=O)Cc2c-1nc1cnc(Br)cc1c2C the IC50 (HT-29) was 1 nM, the IC50 (SK-OV-3) was 1 nM and the IC50 (SK-VLB) was 0.5 nM.
With CCc1c2c(nc3cnc(C#CCN)cc13)-c1cc3c(c(=O)n1C2)COC(=O)[C@]3(O)CC the IC50 (HT-29) was 351 nM, the solubility [4] was 5700 µg/mL (≈ 13.2 mM) and the IC50 (SK-OV-3) was 243 nM. For the same compound, the IC50 (SK-VLB) was 384 nM and the T-C (Mus musculus [7]) was 1.5 days.
For CCc1c2c(nc3cnc(Br)cc13)-c1cc3c(c(=O)n1C2)COC(=O)[C@]3(O)CC, the IC50 (HT-29) was 7 nM.
CC[C@@]1(O)C(=O)OCc2c1cc1n(c2=O)Cc2c-1nc1c[n+]([O-])c(CN)cc1c2C showed an IC50 [3] of 731 nM, a T-C (Mus musculus [8]) of 5.3 days and a solubility [4] greater than 3000 µg/mL. It also gave an IC50 (SK-OV-3) of 66 nM.
In the case of CC[C@@]1(O)C(=O)OCc2c1cc1n(c2=O)Cc2c-1nc1cnc(CN)cc1c2C, the IC50 (HT-29) is reported as 123 nM, the solubility [4] is reported as 7200 µg/mL (≈ 18.3 mM) and the T-C (Mus musculus [9]) is reported as 3.4 days. For the same compound, the IC50 (SK-OV-3) was 17 nM and the IC50 (SK-VLB) was 42 nM.
Compound CC[C@@]1(O)C(=O)OCc2c1cc1n(c2=O)Cc2cc3ccccc3nc2-1 [CAMPTOTHECIN] has a solubility [1] of less than 5 µg/mL.
Compound CC[C@@]1(O)C(=O)OCc2c1cc1n(c2=O)Cc2cc3c(CN(C)C)c(O)ccc3nc2-1.Cl [TOPOTECAN HYDROCHLORIDE] has a T-C (Mus musculus [10]) of 10.3 days and a solubility [4] of 3100 µg/mL.
